These results are taken from ChEMBL document CHEMBL3600355, “The importance of the 6- and 7-positions of tetrahydroisoquinolines as selective antagonists for the orexin 1 receptor” (Bioorg Med Chem, 2015).

As a reminder, the inhibition is the drop in the measured response relative to a control, in per cent.

Molecules are shown by their SMILES.

For the experiment, the target named is T1, Orexin receptor type 2 (Homo sapiens) (UniProt O43614).
T1 sequence (whole entry): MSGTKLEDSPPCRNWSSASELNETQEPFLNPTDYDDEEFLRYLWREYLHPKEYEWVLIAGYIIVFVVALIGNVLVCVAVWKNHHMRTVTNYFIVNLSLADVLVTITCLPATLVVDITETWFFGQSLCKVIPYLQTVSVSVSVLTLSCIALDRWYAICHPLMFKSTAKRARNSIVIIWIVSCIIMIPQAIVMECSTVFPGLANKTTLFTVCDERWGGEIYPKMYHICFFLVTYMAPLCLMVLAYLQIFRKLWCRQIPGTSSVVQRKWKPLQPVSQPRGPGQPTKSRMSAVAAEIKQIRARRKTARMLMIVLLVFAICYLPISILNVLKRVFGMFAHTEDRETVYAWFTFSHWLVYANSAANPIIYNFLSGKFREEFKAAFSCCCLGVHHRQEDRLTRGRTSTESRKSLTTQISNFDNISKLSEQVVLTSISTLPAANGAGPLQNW
Description: Antagonist activity at human OX2 receptor expressed in CHO-RD-HGA16 cells assessed as inhibition of orexin-A-induced calcium mobilization at 10 uM preincubated for 15 mins followed by orexin-A addition measured every 1.52 secs over 60 secs by calcium 5 dye-based fluorescence assay relative to control. The format is functional, cell-based. An outline of the steps: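 OX2 stable CHO-RD-HGA16 cells, Calcium 5 dye-loaded, were pre-incubated 15 min at 37°C with compound at 10 μM before orexin A addition. Calcium fluorescence was read every 1.52 s for 60 s and percent inhibition of the orexin A response recorded.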
(In general: Calcium assays in cells follow changes in intracellular calcium, usually with a dye or a luminescent sensor.)
Regarding `COc1ccc(CC2c3ccc(NCc4ccccc4)cc3CCN2CC(=O)NCc2ccccc2)cc1OC` (configuration not stated), the inhibition was below 50%. As for `COc1ccc(CC2c3ccc(OC(C)C)cc3CCN2CC(=O)NCc2ccccc2)cc1OC` (configuration not stated), the inhibition is below 50%. The value for `COc1ccc(CC2c3ccc(NCC(=O)N(C)C)cc3CCN2CC(=O)NCc2ccccc2)cc1OC` (configuration not stated) was below 50%.

`COc1ccc(CC2c3ccc(NC(C)C)cc3CCN2CC(=O)NCc2ccccc2)cc1OC` (configuration not stated): the inhibition is below 50%. In the case of `CCCN(CCC)c1ccc2c(c1)CCN(CC(=O)NCc1ccccc1)C2Cc1ccc(OC)c(OC)c1` (configuration not stated), the inhibition is below 50%. Take `CCCOc1ccc2c(c1)CCN(CC(=O)NCc1ccccc1)C2Cc1ccc(OC)c(OC)c1` (configuration not stated): the inhibition was below 50%.

As to `COc1ccc(CC2c3ccc(OCc4ccccc4)cc3CCN2CC(=O)NCc2ccccc2)cc1OC` (configuration not stated), the inhibition was below 50%.

Consider `COc1ccc(CC2c3ccc(OCC(F)(F)F)cc3CCN2CC(=O)NCc2ccccc2)cc1OC` (configuration not stated), for which the inhibition was below 50%. Take `COc1ccc(CC2c3ccc(N4CCCC4)cc3CCN2CC(=O)NCc2ccccc2)cc1OC` (configuration not stated): the inhibition was below 50%. Regarding `COc1ccc(CC2c3ccc(N4CCCCC4)cc3CCN2CC(=O)NCc2ccccc2)cc1OC` (configuration not stated), the inhibition is below 50%. The value for `COc1ccc(CC2c3ccc(N(C)C)cc3CCN2CC(=O)NCc2ccccc2)cc1OC` (configuration not stated) was below 50%; that for `COc1ccc(CC2c3ccc(NC(=O)Nc4ccccc4)cc3CCN2CC(=O)NCc2ccccc2)cc1OC` (configuration not stated) was below 50%; that for `COc1ccc(CC2c3ccc(NCC4CC4)cc3CCN2CC(=O)NCc2ccccc2)cc1OC` (configuration not stated) was below 50%. The value for `COc1ccc(CC2c3ccc(NS(C)(=O)=O)cc3CCN2CC(=O)NCc2ccccc2)cc1OC` (configuration not stated) was below 50%; that for `CCCCCNc1ccc2c(c1)CCN(CC(=O)NCc1ccccc1)C2Cc1ccc(OC)c(OC)c1` (configuration not stated) was below 50%; that for `COc1ccc(CC2c3ccc(N(C)Cc4ccccc4)cc3CCN2CC(=O)NCc2ccccc2)cc1OC` (configuration not stated) was below 50%. On to `CCCCCCN(C)c1ccc2c(c1)CCN(CC(=O)NCc1ccccc1)C2Cc1ccc(OC)c(OC)c1` (configuration not stated), for which the inhibition is below 50%. With `CCOC(=O)CCCCCCOc1ccc2c(c1)CCN(CC(=O)NCc1ccccc1)C2Cc1ccc(OC)c(OC)c1` (configuration not stated), the inhibition is below 50%. In the case of `CCCNc1ccc2c(c1)CCN(CC(=O)NCc1ccccc1)C2Cc1ccc(OC)c(OC)c1` (configuration not stated), the inhibition is below 50%. As for `COc1ccc(CC2c3ccc(NC(C)=O)cc3CCN2CC(=O)NCc2ccccc2)cc1OC` (configuration not stated), the inhibition is below 50%. With `COc1ccc(CC2c3ccc(NCc4ccncc4)cc3CCN2CC(=O)NCc2ccccc2)cc1OC` (configuration not stated), the inhibition was below 50%. Consider `COc1ccc(CC2c3ccc(OS(=O)(=O)c4ccccc4)cc3CCN2CC(=O)NCc2ccccc2)cc1OC` (configuration not stated), for which the inhibition was below 50%. Consider `COc1ccc(CC2c3ccc(NCCN4CCCCC4)cc3CCN2CC(=O)NCc2ccccc2)cc1OC` (configuration not stated), for which the inhibition is below 50%. Regarding `COc1ccc(CC2c3ccc(N(C)CC4CC4)cc3CCN2CC(=O)NCc2ccccc2)cc1OC` (configuration not stated), the inhibition is below 50%. Consider `CCOC(=O)C(C)Nc1ccc2c(c1)CCN(CC(=O)NCc1ccccc1)C2Cc1ccc(OC)c(OC)c1` (configuration not stated), for which the inhibition was below 50%. Take `CCCCCN(C)c1ccc2c(c1)CCN(CC(=O)NCc1ccccc1)C2Cc1ccc(OC)c(OC)c1` (configuration not stated): the inhibition is below 50%.

Regarding `COc1ccc(CC2c3ccc(NC(=O)c4ccccc4)cc3CCN2CC(=O)NCc2ccccc2)cc1OC` (configuration not stated), the inhibition was below 50%. In the case of `CCOC(=O)CCCCCCNc1ccc2c(c1)CCN(CC(=O)NCc1ccccc1)C2Cc1ccc(OC)c(OC)c1` (configuration not stated), the inhibition was below 50%.

Consider `COC(=O)CCCCNc1ccc2c(c1)CCN(CC(=O)NCc1ccccc1)C2Cc1ccc(OC)c(OC)c1` (configuration not stated), for which the inhibition is below 50%. The value for `CCCCCCNC(=O)Nc1ccc2c(c1)CCN(CC(=O)NCc1ccccc1)C2Cc1ccc(OC)c(OC)c1` (configuration not stated) was below 50%.

As to `COc1ccc(CC2c3ccc(NCCCc4ccccc4)cc3CCN2CC(=O)NCc2ccccc2)cc1OC` (configuration not stated), the inhibition was below 50%. As to `COc1ccc(CC2c3ccc(NCc4cccnc4)cc3CCN2CC(=O)NCc2ccccc2)cc1OC` (configuration not stated), the inhibition is below 50%.
